Bioassay records as filed in PubChem BioAssay.
The full list was thinned out, with hits kept by preference.
Diaph act CS: compounds boosting diaphorase resazurin reduction – biochemical, uHTS, resorufin fluorescence, counter-screen for diaphorase-coupled primary assays, primary screen; Diaphorase/resazurin coupled assay, 16 min; active compounds read high; 1 = vehicle wells, 0 = NADH-free wells; activation factor at 20 µM; 190,000 tested, 0.005% active;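 active = diaphorase activity raised at least twofold by the compound at 20 µM; inactive = activation factor below 2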
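test system = bacterial diaphorase enzyme (C. kluyveri) | quantity = enzyme 0.07 U/mL final | reagent = NADH substrate 0.114 mM plus resazurin dye 0.1 mM, final | incubation = 16 min enzyme reaction, ambient temperature | buffer or medium = HEPES pH 7.4 buffer with MgCl2 and Tween 20 | signal = fluorescence of resorufin, 544 nm excitation, 590 nm emission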
PfGluPho inh: PfG6PD enzyme inhibitors, primary screen, biochemical, fluorescence intensity, uHTS; inhibition, % at 20 µM; glucose-6-phosphate dehydrogenase-6-phosphogluconolactonase (Plasmodium falciparum 3D7); 350,000 tested, 0.78% active; AID 504690, 2011; PfGluPho enzyme, NADPH resazurin-diaphorase fluorescence;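 active = inhibition reaching at least a set limit at 20 µM in the primary screen, cut at about 59% in these data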
Lmaj promast: Leishmania major promastigote growth inhibition, primary screen | Leishmania major promastigotes, resazurin fluorescence viability | inhibition, % at 10 µM | 200,000 tested, 9% active | AID 1063, 2008;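 also: promastigotes grown with compound for 44 hours at 28 °C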
Diaphorase inh: diaphorase inhibitors and chemical oxidizers, primary screen, counter-screen for diaphorase-coupled primary assays, biochemical, uHTS, resorufin fluorescence; diaphorase resazurin-to-resorufin fluorescence, NADH, 16 min; bacterial (C. kluyveri) enzyme, not human; inhibition, % at 20 µM; 190,000 tested, 0.69% active;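 active = primary screen inhibition at 20 µM above a set limit, cut at about 50% in these data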
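Assay system: diaphorase enzyme from Clostridium kluyveri; Input: enzyme working solution with 0.14 U/mL diaphorase; Timing: 16 min at room temperature; Technique: resorufin fluorescence, excitation 544 nm, emission 590 nm; Benchmarks: positive control minus NADH, DMSO neutral control.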
G6PDH CS: L. mesenteroides G6PDH inhibitors, counter-screen for G6PDH-coupled screening assays, biochemical, Leuconostoc mesenteroides enzyme. glucose-6-phosphate dehydrogenase [Leuconostoc mesenteroides]. Purified L. mesenteroides G6PDH, diaphorase/resazurin coupled fluorescence, 45 min. inhibition, % at 5 µM. 200,000 tested, 0.12% active
Redox H2O2 prof: compounds producing H2O2 with reducing agent – biochemical, NIH compound library profiling, artefact control for MLSCN library redox annotation, primary screen; DTT-dependent redox cycling H2O2, phenol red/HRP absorbance; 100% = 100 µM peroxide control, 0% = buffer; activation, % at 10 µM; 200,000 tested, 0.03% active;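 active = activation of at least 50% relative to the plate's high and low controls in the primary single-dose screen; inactive = activation below 50%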;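 also: compound incubated with DTT at 0.8 mM final as the reducing agent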
Each line names hits and unclear results; the compound was inactive in the other large screens. Rule as the data show it, unless noted: active = inhibition above about 50%; inactive = the rest.

CC[C@]12C(=O)N(C)C[C@H]([C@@H]3C(=O)N(Cc4ccccc4)C(=O)[C@@H]31)N2C(=O)c1ccc(C(F)(F)F)cc1	none (no result: Diaph act CS, Lmaj promast, Diaphorase inh, G6PDH CS, Redox H2O2 prof)
O=S(=O)(c1ccc2c(c1)OCCO2)N1CCN(Cc2ccc3c(c2)OCO3)CC1	Lmaj promast 73.5
CC(C)(C)NC(=O)NC(=O)COC(=O)C1CCN(S(=O)(=O)c2cccs2)CC1	none (no result: Diaph act CS, Lmaj promast, Diaphorase inh, G6PDH CS, Redox H2O2 prof)
CCN(CC)S(=O)(=O)c1ccc(NN=C2CCN(C(C)C)CC2)c([N+](=O)[O-])c1	none (no result: Diaph act CS, Lmaj promast, Diaphorase inh, G6PDH CS, Redox H2O2 prof)
COc1ccc(Cn2nnnc2C(C(C)C)N(Cc2ccco2)Cc2cccs2)cc1 (centres undefined)	Lmaj promast 77.5
CCOC(=O)C1CCCN(C(=O)c2cc3c(C)nc4ccccc4c3o2)C1 (centres undefined)	Lmaj promast 76.6
COc1ccc(C(=O)CSc2nnc(CN3CCCC3)n2-c2ccc(F)cc2)c(OC)c1	Lmaj promast 80
Cc1nc([N+](=O)[O-])c(Br)n1Cc1ccccc1	none (no result: Diaph act CS, Lmaj promast, Diaphorase inh, G6PDH CS, Redox H2O2 prof)
Cc1ccc(NC(=O)CSc2nnc(-c3cccnc3)n2CCN2CCCCC2)cc1	none
Nc1ncnc2c1ncn2[C@@H]1O[C@H](CNS(=O)(=O)c2cc3ccccc3s2)[C@@H](O)[C@H]1O	none (no result: Diaph act CS, Lmaj promast, Diaphorase inh, G6PDH CS, Redox H2O2 prof)
CCC1=NC(c2ccccc2OC)N(O)C1(C)C (centres undefined)	none
COc1cc(/C=N/NC(=O)c2ccc(Cl)cc2)ccc1OCC(=O)N1CC(C)OC(C)C1 (centres undefined)	none
CC(C)Oc1ccc(C(CC(=O)NCc2ccco2)c2ccccc2)cc1 (centres undefined)	Lmaj promast 67
CCN(CC)CCNc1c2c(c(C#N)c3nc4ccccc4n13)CCCC2	Lmaj promast 96
CCN(CC(=O)Nc1c(F)cccc1F)C(=O)CCN1C(=O)c2cccc([N+](=O)[O-])c2C1=O	none (no result: Diaph act CS, Lmaj promast, Diaphorase inh, G6PDH CS, Redox H2O2 prof)
CSCCC(NS(=O)(=O)c1ccc(C)cc1)C(=O)NCC(C)(C)N1CCOCC1 (centres undefined)	none (no result: Diaph act CS, Lmaj promast, Diaphorase inh, G6PDH CS, Redox H2O2 prof)
Cc1cc(CN2CCCC(CNC(=O)c3ccc(F)cc3)C2)cc(C)c1O (centres undefined)	none
COc1ccc2cc(CN(Cc3ccco3)C(c3nnnn3C3CCCCC3)C(C)C)c(=O)[nH]c2c1 (centres undefined)	Lmaj promast 98.5
Cn1c(Oc2ccccc2NCc2cc(Br)ccc2O)cc(=O)n(C)c1=O	Lmaj promast 99
COc1ccc(CN(C)S(=O)(=O)c2ccc3c(c2)OCCO3)cc1	none (no result: Diaph act CS, Lmaj promast, Diaphorase inh, G6PDH CS, Redox H2O2 prof)
O=C(CSc1nnc(CCCN2C(=O)c3cccc4cccc(c34)C2=O)n1-c1ccccc1)N1CCCCC1	Diaphorase inh 72
O=C(Nc1ccc(Cl)cc1)C1CCCCN1S(=O)(=O)c1ccccc1 (centres undefined)	none (no result: Diaph act CS, Lmaj promast, Diaphorase inh, G6PDH CS, Redox H2O2 prof)
COc1ccc(-c2c[n+](CC(=O)OC3CC(C)CCC3C(C)C)c3n2CCC3)cc1 (centres undefined)	Lmaj promast 100
Cc1ccc(NC(=O)C2CCN(S(=O)(=O)c3cccs3)CC2)cc1	none
Cc1ccc(C(=O)Nc2ccc3c(c2)nc(CCNC(=O)c2ccco2)n3C)cc1	none (no result: Diaph act CS, Lmaj promast, Diaphorase inh, G6PDH CS, Redox H2O2 prof)
COc1cnc(-c2ccccn2)nc1Sc1ccc(C)cc1	Lmaj promast 100
O=C1c2[nH]nc(-c3ccccc3O)c2C(c2cccc(Cl)c2)N1Cc1ccco1 (centres undefined)	Lmaj promast 79
O=[N+]([O-])c1ccc(Cl)cc1NCCCN1CCOCC1	Lmaj promast 59
CCN(C(=O)CSc1nc2cc(C(F)(F)F)ccc2n1Cc1ccccc1)C1CCS(=O)(=O)C1 (centres undefined)	Lmaj promast 98.2
O=[N+]([O-])c1nn(-c2ccc3c(c2)OCCO3)n(O)c1=NC1CCCCC1	Lmaj promast 70.1
CCC(=O)c1ccc(OCC(O)CN(CCc2ccccc2)Cc2ccccc2)cc1 (centres undefined)	Lmaj promast 99.6
O=C(NCC1CCCN(Cc2cccc(C(F)(F)F)c2)C1)c1ccc(F)cc1 (centres undefined)	Lmaj promast 80 (no result: Diaph act CS, Diaphorase inh)
O=C(CSc1n[nH]c(-c2ccncc2)n1)Nc1ccccc1C(F)(F)F	none (no result: Diaph act CS, Lmaj promast, Diaphorase inh, G6PDH CS, Redox H2O2 prof)
CCOc1ccc(-n2cc(-c3ccccc3)c3c(N4CCOCC4)ncnc32)cc1	none
CCOC(=O)c1cc(CC)sc1/N=C/c1c(O)ccc2ccccc12	Lmaj promast 64
COc1ccc(NS(=O)(=O)c2cccc(NC(=O)c3ccc(Cl)nc3)c2)cc1	Lmaj promast 61.0
CCOC(=O)c1nc(C)nc(Sc2n[nH]c(-c3ccccc3)n2)c1C	none (no result: Diaph act CS, Lmaj promast, Diaphorase inh, G6PDH CS, Redox H2O2 prof)
COc1ccc2[nH]c3c(N4CCN(Cc5ccc6c(c5)OCO6)CC4)ncnc3c2c1	Lmaj promast 55.9
O=C(c1cccc(OC2CCN(C3CCCC3)CC2)c1)N1CCCCCCC1	Lmaj promast 88.9
CCOc1ccc(-c2[nH]nc3c2C(c2ccc4c(c2)OCO4)C(C#N)=C(N)O3)cc1OC (centres undefined)	Lmaj promast 51
Cc1cccc(CN2CCN(CC(=O)NCCCN3CCCC3=O)C2=O)c1	none
CCCOC(=O)C1=C(C)NC2=C(C(=O)CC(C)(C)C2)C1c1cccnc1 (centres undefined)	Lmaj promast 90
O=C(CCCSc1nc(-c2ccco2)cc(C(F)(F)F)n1)Nc1ccc2c(c1)OCO2	none
Cc1cc(C)n(-c2cc(N3CCN(S(=O)(=O)c4ccc(C)c(C)c4)CC3)ccc2[N+](=O)[O-])n1	none
COc1ccc(NC(=O)CCSc2nc(C)cs2)cc1	none (no result: Diaph act CS, Lmaj promast, Diaphorase inh, G6PDH CS, Redox H2O2 prof)
CCOC(=O)c1ccc(NC(=O)CSc2nnc(CNC(=O)c3ccccc3F)o2)cc1	Lmaj promast 91
COc1ccc(Cl)cc1C(=O)Nn1c(-c2cccs2)nc2ccccc2c1=O	Lmaj promast 61.2
O=C(NC(Cc1ccccc1)C(=O)N1CCc2ccccc2C1)c1ccccc1 (centres undefined)	none (no result: Diaph act CS, Lmaj promast, Diaphorase inh, G6PDH CS, Redox H2O2 prof)
COc1cccc(/C=N/NC(=O)C(C)n2nc(C)c([N+](=O)[O-])c2C)c1O (centres undefined)	Lmaj promast 93.9
O=C(COC(=O)c1cccc(S(=O)(=O)N2CCN(c3ccccc3)CC2)c1)NCC1CCCO1 (centres undefined)	none (no result: Diaph act CS, Lmaj promast, Diaphorase inh, G6PDH CS, Redox H2O2 prof)
CC1=CN2C(=N)/C(=C/c3ccco3)C(=O)N=C2S1	none
CC(C)(C)C(=O)/C(=C\c1ccc([N+](=O)[O-])cc1)n1cncn1	Lmaj promast 100 (no result: PfGluPho inh)
CS(=O)(=O)N(CC(=O)N1CCCC1)c1ccc(Cl)cc1	none (no result: Diaph act CS, Lmaj promast, Diaphorase inh, G6PDH CS, Redox H2O2 prof)
CCOC(=O)C(Oc1ccc2c(-c3ccccc3)cc(=O)oc2c1C)c1ccccc1 (centres undefined)	Lmaj promast 100
C=CCOC(=O)c1sc(NC(=O)c2ccc(OC)cc2)nc1C	none
COc1ccc(C(=O)NCCc2c[nH]c3ccccc23)cc1S(=O)(=O)N1CCOCC1	none
